Experimental data reported in ChEMBL document CHEMBL5058577, “EUbOPEN Chemogenomics Library 2 (Multiplex)” (2022).

Tested on: HEK-293T
Experiment: Multiplex assay against HEK293T
Assay type: toxicity, cell-based
Conditions: human
How it was run: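 Cells were classed with CellPathfinder machine-learning gating, first as Hoechst high-intensity objects or normal cells, then (normal cells) as healthy, pyknosed or fragmented nuclei, and finally (pyknosed cells) as mitotic or apoptotic. Staining of live cells at seeding used Hoechst33342, BioTracker Green Microtubule Cytoskeleton Dye, MitoTracker Red and Annexin V Alexa Fluor 680, with imaging on a CQ1 microscope at 37°C and 5% CO2 after compound addition. Tubulin, mitochondrial-mass and membrane-permeability phenotypes are per cents of healthy-nucleus cells.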

[1] = 12 h, 1 µM, compound concentration 1 uM, replicate 1
[2] = 12 h, 1 µM, compound concentration 1 uM, replicate 2
[3] = 12 h, 10 µM, compound concentration 10 uM, replicate 1
[4] = 12 h, 10 µM, compound concentration 10 uM, replicate 2
[5] = 24 h, 1 µM, compound concentration 1 uM, replicate 1
[6] = 24 h, 1 µM, compound concentration 1 uM, replicate 2
[7] = 24 h, 10 µM, compound concentration 10 uM, replicate 1
[8] = 24 h, 10 µM, compound concentration 10 uM, replicate 2
[9] = 48 h, 1 µM, compound concentration 1 uM, replicate 1
[10] = 48 h, 1 µM, compound concentration 1 uM, replicate 2
[11] = 48 h, 10 µM, compound concentration 10 uM, replicate 1
[12] = 48 h, 10 µM, compound concentration 10 uM, replicate 2

For N[C@@]1(C(=O)O)CO[C@H]2[C@H](C(=O)O)[C@H]21 [LY-379268], the “Population Apoptotic (%)” value [1] was 40%, the “Population Fragmented Nuclei (%)” value [1] was 6% and the “Population Healthy Nuclei (%)” value [1] was 81%. The “Population Hoechst High Intensity Objects (%)” value [1] was 5%, the “Population Membrane Permeable-Phenotype (%)” value [1] was 0% and the “Population Mitochondria Different-Phenotype (%)” value [1] was 38%. For the same compound, the “Population Mitotic Cells (%)” value [1] was 60%, the “Population Normal (%)” value [1] was 94% and the “Population Pyknosed Nuclei (%)” value [1] was 12%. For the same compound, the “Population Tubulin-Different-Phenotype (%)” value [1] was 26%, the “Total Cell Count” value [1] was 396 and the “Population Apoptotic (%)” value [2] was 42%. The “Population Healthy Nuclei (%)” value [2] was 80%, the “Population Hoechst High Intensity Objects (%)” value [2] was 10% and the “Population Membrane Permeable-Phenotype (%)” value [2] was 1%. For the same compound, the “Population Mitochondria Different-Phenotype (%)” value [2] was 57%, the “Population Mitotic Cells (%)” value [2] was 57% and the “Population Normal (%)” value [2] was 89%. The “Population Tubulin-Different-Phenotype (%)” value [2] was 18%, the “Total Cell Count” value [2] was 411 and the “Population Apoptotic (%)” value [3] was 27%. For the same compound, the “Population Fragmented Nuclei (%)” value [3] was 10%, the “Population Healthy Nuclei (%)” value [3] was 78% and the “Population Hoechst High Intensity Objects (%)” value [3] was 8%. The “Population Membrane Permeable-Phenotype (%)” value [3] was 0%, the “Population Mitochondria Different-Phenotype (%)” value [3] was 33% and the “Population Mitotic Cells (%)” value [3] was 72%. The “Population Normal (%)” value [3] was 91%, the “Population Pyknosed Nuclei (%)” value [3] was 10% and the “Population Tubulin-Different-Phenotype (%)” value [3] was 31%. The “Total Cell Count” value [3] was 437, the “Population Apoptotic (%)” value [4] was 52% and the “Population Fragmented Nuclei (%)” value [4] was 8%. For the same compound, the “Population Healthy Nuclei (%)” value [4] was 79%, the “Population Hoechst High Intensity Objects (%)” value [4] was 7% and the “Population Mitochondria Different-Phenotype (%)” value [4] was 51%. For the same compound, the “Population Mitotic Cells (%)” value [4] was 47%, the “Population Normal (%)” value [4] was 92% and the “Population Pyknosed Nuclei (%)” value [4] was 12%. For the same compound, the “Population Tubulin-Different-Phenotype (%)” value [4] was 18%, the “Total Cell Count” value [4] was 380 and the “Population Apoptotic (%)” value [5] was 30%. For the same compound, the “Population Fragmented Nuclei (%)” value [5] was 8%, the “Population Healthy Nuclei (%)” value [5] was 79% and the “Population Hoechst High Intensity Objects (%)” value [5] was 2%. The “Population Membrane Permeable-Phenotype (%)” value [5] was 0%, the “Population Mitochondria Different-Phenotype (%)” value [5] was 21% and the “Population Mitotic Cells (%)” value [5] was 70%. For the same compound, the “Population Normal (%)” value [5] was 97%, the “Population Pyknosed Nuclei (%)” value [5] was 11% and the “Population Tubulin-Different-Phenotype (%)” value [5] was 20%. For the same compound, the “Total Cell Count” value [5] was 517, the “Population Apoptotic (%)” value [6] was 29% and the “Population Fragmented Nuclei (%)” value [6] was 7%. For the same compound, the “Population Healthy Nuclei (%)” value [6] was 83%, the “Population Hoechst High Intensity Objects (%)” value [6] was 7% and the “Population Mitochondria Different-Phenotype (%)” value [6] was 31%. For the same compound, the “Population Normal (%)” value [6] was 92%, the “Population Pyknosed Nuclei (%)” value [6] was 9% and the “Population Tubulin-Different-Phenotype (%)” value [6] was 13%. The “Total Cell Count” value [6] was 481, the “Population Apoptotic (%)” value [7] was 36% and the “Population Fragmented Nuclei (%)” value [7] was 10%. The “Population Healthy Nuclei (%)” value [7] was 79%, the “Population Hoechst High Intensity Objects (%)” value [7] was 6% and the “Population Membrane Permeable-Phenotype (%)” value [7] was 0%. For the same compound, the “Population Mitochondria Different-Phenotype (%)” value [7] was 24%, the “Population Mitotic Cells (%)” value [7] was 63% and the “Population Normal (%)” value [7] was 93%. The “Population Pyknosed Nuclei (%)” value [7] was 9%, the “Population Tubulin-Different-Phenotype (%)” value [7] was 15% and the “Total Cell Count” value [7] was 551. For the same compound, the “Population Apoptotic (%)” value [8] was 43%, the “Population Fragmented Nuclei (%)” value [8] was 8% and the “Population Healthy Nuclei (%)” value [8] was 82%. For the same compound, the “Population Hoechst High Intensity Objects (%)” value [8] was 8%, the “Population Mitochondria Different-Phenotype (%)” value [8] was 39% and the “Population Mitotic Cells (%)” value [8] was 56%. For the same compound, the “Population Normal (%)” value [8] was 91%, the “Total Cell Count” value [8] was 470 and the “Population Apoptotic (%)” value [9] was 26%. The “Population Fragmented Nuclei (%)” value [9] was 13%, the “Population Healthy Nuclei (%)” value [9] was 79% and the “Population Hoechst High Intensity Objects (%)” value [9] was 3%. The “Population Membrane Permeable-Phenotype (%)” value [9] was 1%, the “Population Mitochondria Different-Phenotype (%)” value [9] was 15% and the “Population Mitotic Cells (%)” value [9] was 73%. For the same compound, the “Population Normal (%)” value [9] was 97%, the “Population Pyknosed Nuclei (%)” value [9] was 6% and the “Population Tubulin-Different-Phenotype (%)” value [9] was 9%. For the same compound, the “Total Cell Count” value [9] was 866, the “Population Apoptotic (%)” value [10] was 33% and the “Population Fragmented Nuclei (%)” value [10] was 10%. The “Population Healthy Nuclei (%)” value [10] was 81%, the “Population Hoechst High Intensity Objects (%)” value [10] was 7% and the “Population Membrane Permeable-Phenotype (%)” value [10] was 0%. The “Population Mitochondria Different-Phenotype (%)” value [10] was 22%, the “Population Mitotic Cells (%)” value [10] was 66% and the “Population Normal (%)” value [10] was 92%. The “Population Pyknosed Nuclei (%)” value [10] was 7%, the “Population Tubulin-Different-Phenotype (%)” value [10] was 14% and the “Total Cell Count” value [10] was 611. The “Population Apoptotic (%)” value [11] was 24%, the “Population Fragmented Nuclei (%)” value [11] was 16% and the “Population Healthy Nuclei (%)” value [11] was 75%. For the same compound, the “Population Hoechst High Intensity Objects (%)” value [11] was 4%, the “Population Membrane Permeable-Phenotype (%)” value [11] was 1% and the “Population Mitochondria Different-Phenotype (%)” value [11] was 18%. The “Population Mitotic Cells (%)” value [11] was 75%, the “Population Normal (%)” value [11] was 95% and the “Population Pyknosed Nuclei (%)” value [11] was 7%. For the same compound, the “Population Tubulin-Different-Phenotype (%)” value [11] was 10%, the “Total Cell Count” value [11] was 781 and the “Population Apoptotic (%)” value [12] was 25%. For the same compound, the “Population Fragmented Nuclei (%)” value [12] was 11%, the “Population Healthy Nuclei (%)” value [12] was 80% and the “Population Membrane Permeable-Phenotype (%)” value [12] was 0%. The “Population Mitochondria Different-Phenotype (%)” value [12] was 19%, the “Population Tubulin-Different-Phenotype (%)” value [12] was 9% and the “Total Cell Count” value [12] was 689.
